Assay results from ChEMBL document CHEMBL1143366, “Synthesis and antitumor activity of novel enediyne-linked pyrrolo[2,1-c][1,4]benzodiazepine hybrids” (Bioorg Med Chem, 2009).
Activity calls are given as the source filed them. The rule behind the calls is not given here.

Experiments:
[1] = Cytotoxicity against human 293T cells assessed as survival at 4 uM after 24 hrs by MTT assay; assay type: cell-based, HEK-293T; conditions: read-out: Survival
Outline: (§1)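 Cells seeded at 2500 cells/well, incubated overnight, then exposed to agents at 4 µM for 24 h. Medium replaced with MTT dye, 2 h at 37 °C. Formazan dissolved in DMSO, absorbance read at 540 nm. Survival expressed as % of untreated control.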

[2] = Cell cycle arrest in human 293T cells assessed as accumulation at sub-G1 phase at 4 uM after 24 hrs using propidium iodide staining by FACS; assay type: functional, cell-based; conditions: HEK-293T
Outline: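 293T cells exposed to 4 µM agents for 24 h, harvested by trypsinization and fixed in 50% cold ethanol at −20 °C. Washed in PBS, then RNase A (100 µg/mL) for 20 min at 37 °C. DNA content of 10,000 events read by flow cytometry. Result is % of cells in the sub-G1 peak.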

NCI-H1355 = experiment: Cytotoxicity against human NCI-H1355 cells assessed as survival at 4 uM after 24 hrs by MTT assay; assay type: functional; conditions: NCI-H1355, 24 h, read-out: Survival; outline: as §1
A-375 = experiment: Cytotoxicity against human A375 cells assessed as survival at 4 uM after 24 hrs by MTT assay; assay type: functional; conditions: A-375, 24 h, read-out: Survival; outline: as §1
A2058 = experiment: Cytotoxicity against human A2058 cells assessed as survival at 4 uM after 24 hrs by MTT assay; assay type: functional; conditions: A2058, 24 h, read-out: Survival; outline: as §1
MCF7 [3] = experiment: Cytotoxicity against human MCF7 cells assessed as survival at 4 uM after 24 hrs by MTT assay; assay type: functional; conditions: MCF7, 24 h, read-out: Survival; outline: as §1
HEK-293T [4] = experiment: Induction of apoptosis in human 293T cells assessed as decrease in p53 protein expression at 1 uM after 24 hrs by Western blot analysis; assay type: functional, cell-based
Outline: (§2)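 293T cells were exposed for 24 h to graded concentrations (0, 1, 2 and 4 µM shown) or to 4 µM agent. Cell lysates were immunoblotted for caspase-3 (CPP32) and p53, with actin as the loading control. Primary antibody ran 2 h at room temperature or overnight at 4 °C, then HRP secondary 1 h at room temperature, with chemiluminescent detection.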

SK-MEL-2 = experiment: Cytotoxicity against human SK-MEL-2 cells after 24 hrs by MTT assay; assay type: functional; conditions: SK-MEL-2, 24 h
RPMI-8226 = experiment: Cytotoxicity against human RPMI8226 cells after 24 hrs by MTT assay; assay type: functional; conditions: RPMI-8226, 24 h
IGROV-1 = experiment: Cytotoxicity against human IGROV1 cells after 24 hrs by MTT assay; assay type: functional; conditions: IGROV-1, 24 h
SW-620 = experiment: Cytotoxicity against human SW620 cells after 24 hrs by MTT assay; assay type: functional; conditions: SW-620, 24 h
HEK-293T [5] = experiment: Induction of apoptosis in human 293T cells assessed as change in morphology after 24 hrs; assay type: functional, cell-based
Outline: (§3)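 293T cells (5×10⁵/well) were grown for one day, then treated for 24 h with 4 µM agent or graded concentrations. Morphology was photographed by phase-contrast microscopy at 200×.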

CAKI-1 = experiment: Cytotoxicity against human Caki1 cells after 24 hrs by MTT assay; assay type: functional; conditions: CAKI-1, 24 h
HEK-293T [6] = experiment: Induction of apoptosis in human 293T cells assessed as necrotic cells at 1 uM after 24 hrs using annexin V-FITC/propidium iodide staining by FACS; assay type: functional
Outline: (§4)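 293T cells were treated for 24 h with 4 µM agent or graded concentrations, then harvested by trypsinization and centrifugation. Annexin V-FITC was added to 10⁶ cells per sample, with simultaneous PI staining. About 10,000 cells per group were analysed by flow cytometry, with annexin V⁺/PI⁻ scored as early apoptotic.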

HEK-293T [7] = experiment: Induction of apoptosis in human 293T cells assessed as early apoptotic cells at 2 uM after 24 hrs using annexin V-FITC/propidium iodide staining by FACS; assay type: functional; outline: as §4
T47D = experiment: Cytotoxicity against human T47D cells after 24 hrs by MTT assay; assay type: functional
HEK-293T [8] = experiment: Induction of apoptosis in human 293T cells assessed as necrotic cells at 2 uM after 24 hrs using annexin V-FITC/propidium iodide staining by FACS; assay type: functional; outline: as §4
BT-549 = experiment: Cytotoxicity against human BT549 cells after 24 hrs by MTT assay; assay type: functional; conditions: BT-549, 24 h
CCRF-CEM = experiment: Cytotoxicity against human CCRF-CEM cells after 24 hrs by MTT assay; assay type: functional
HEK-293T [9] = experiment: Induction of apoptosis in human 293T cells assessed as early apoptotic cells at 1 uM after 24 hrs using annexin V-FITC/propidium iodide staining by FACS; assay type: functional; outline: as §4
HEK-293T [10] = experiment: Induction of apoptosis in human 293T cells assessed as degradation of caspase 3 at 4 uM after 24 hrs by Western blot analysis; assay type: functional, cell-based; outline: as §2
HEK-293T [11] = experiment: Induction of apoptosis in human 293T cells assessed as degradation of caspase 3 after 24 hrs by Western blot analysis; assay type: functional, cell-based; outline: as §2
MOLT-4 = experiment: Cytotoxicity against human MOLT4 cells after 24 hrs by MTT assay; assay type: functional; conditions: MOLT-4, 24 h
MCF7 [12] = experiment: Cytotoxicity against human MCF7 cells after 24 hrs by MTT assay; assay type: functional; conditions: MCF7, 24 h
MDA-MB-435 = experiment: Cytotoxicity against human MDA-MB-435 cells after 24 hrs by MTT assay; assay type: functional; conditions: MDA-MB-435, 24 h
HEK-293T [13] = experiment: Induction of apoptosis in human 293T cells assessed as early apoptotic cells at 4 uM after 24 hrs using annexin V-FITC/propidium iodide staining by flow cytometry; assay type: functional; outline: as §4
OVCAR-8 = experiment: Cytotoxicity against human OVCAR8 cells after 24 hrs by MTT assay; assay type: functional; conditions: OVCAR-8, 24 h
HEK-293T [14] = experiment: Induction of apoptosis in human 293T cells assessed as decrease in p53 protein expression at 4 uM after 24 hrs by Western blot analysis; assay type: functional, cell-based; outline: as §2
HEK-293T [15] = experiment: Induction of apoptosis in human 293T cells assessed as necrotic cells at 4 uM after 24 hrs using annexin V-FITC/propidium iodide staining by flow cytometry; assay type: functional; outline: as §4
HEK-293T [16] = experiment: Induction of apoptosis in human 293T cells at 4 uM after 24 hrs using annexin V-FITC staining by FACS; assay type: functional; outline: as §4
HEK-293T [17] = experiment: Induction of apoptosis in human 293T cells assessed as DNA repair deficiency at > 2 uM; assay type: functional, cell-based; outline: as §2
RXF 393 = experiment: Cytotoxicity against human RXF393 cells after 24 hrs by MTT assay; assay type: functional; conditions: RXF 393, 24 h
OVCAR-3 = experiment: Cytotoxicity against human OVCAR-3 cells after 24 hrs by MTT assay; assay type: functional; conditions: OVCAR-3, 24 h
HEK-293T [18] = experiment: Induction of apoptosis in human 293T cells assessed as change in morphology at 4 uM after 24 hrs; assay type: functional, cell-based; outline: as §3

Compound COc1cc2c(cc1OCCCCC#Cc1ccccc1C#Cc1ccccc1)N=C[C@@H]1CCCN1C2=O has a viability at 24 h, 4 µM [1] of 19.2%, an Activity [2] of 13.2% and a viability at 4 µM (NCI-H1355) of 75.2%. For the same compound, the viability at 4 µM (A-375) was 28.3%, the viability at 4 µM (A2058) was 49.5% and the viability at 4 µM (MCF7 [3]) was 85.2%.
For COc1cc2c(cc1OCCCC#Cc1ccccc1C#Cc1ccccc1)N=C[C@@H]1CCCN1C2=O, the Activity (HEK-293T [4]) was “inactive”, the viability at 24 h, 4 µM [1] was 28.7% and the GI50 (SK-MEL-2) was 0.924 µM. The GI50 (RPMI-8226) was 0.285 µM, the GI50 (IGROV-1) was 0.549 µM and the Activity [2] was 14.5%. For the same compound, the GI50 (SW-620) was 0.478 µM, the Activity (HEK-293T [5]) was “Dose-dependent effect” and the GI50 (CAKI-1) was 0.485 µM. It also gave a viability at 4 µM (NCI-H1355) of 87.7%, an Activity (HEK-293T [6]) of 13.7% and an Activity (HEK-293T [7]) of 2.2%. It also gave a GI50 (T47D) of 0.779 µM, an Activity (HEK-293T [8]) of 14.5% and a GI50 (BT-549) of 0.641 µM. The GI50 (CCRF-CEM) was 0.422 µM, the Activity (HEK-293T [9]) was 2.1% and the Activity (HEK-293T [10]) was “Active”. For the same compound, the Activity (HEK-293T [11]) was “Dose-dependent effect”, the GI50 (MOLT-4) was 0.648 µM and the GI50 (MCF7 [12]) was 0.305 µM. The GI50 (MDA-MB-435) was 0.468 µM, the Activity (HEK-293T [13]) was 1.5% and the viability at 4 µM (A-375) was 22.3%. The GI50 (OVCAR-8) was 0.394 µM, the viability at 4 µM (A2058) was 47.2% and the Activity (HEK-293T [14]) was “Active”. For the same compound, the Activity (HEK-293T [15]) was 17.4%, the viability at 4 µM (MCF7 [3]) was 49.7% and the Activity (HEK-293T [16]) was 25.4%. For the same compound, the Activity (HEK-293T [17]) was “Active”, the GI50 (RXF 393) was 0.686 µM and the GI50 (OVCAR-3) was 0.52 µM.
With COc1cc2c(cc1O)N=C[C@@H]1CCCN1C2=O the viability at 24 h, 4 µM [1] was 68.9%, the Activity [2] was 10% and the viability at 4 µM (NCI-H1355) was 73.9%. For the same compound, the viability at 4 µM (A-375) was 50.2%, the viability at 4 µM (A2058) was 63.4% and the viability at 4 µM (MCF7 [3]) was 72.3%.
In the case of COc1cc2c(cc1OCCCCCCNC(=O)c1cc3ccccc3[nH]1)N=C[C@@H]1CCCN1C2=O, the Activity (HEK-293T [18]) is reported as “Active”, the Activity (HEK-293T [10]) is reported as “Active” and the Activity (HEK-293T [14]) is reported as “Active”. The Activity (HEK-293T [16]) was 19.4%.
COc1cc2c(cc1OC/C=C/COCCC#Cc1ccccc1C#Cc1ccccc1)N=C[C@@H]1CCCN1C2=O gave a viability at 24 h, 4 µM [1] of 35.2%, an Activity [2] of 13.6% and a viability at 4 µM (NCI-H1355) of 85.2%. For the same compound, the viability at 4 µM (A-375) was 33.4%, the viability at 4 µM (A2058) was 46.2% and the viability at 4 µM (MCF7 [3]) was 59.2%.
Work on COc1cc2c(cc1OC/C=C\COCC#Cc1ccccc1C#Cc1ccccc1)N=C[C@@H]1CCCN1C2=O yielded a viability at 24 h, 4 µM [1] of 44%, an Activity [2] of 15.6% and a viability at 4 µM (NCI-H1355) of 44%. For the same compound, the viability at 4 µM (A-375) was 33.9%, the viability at 4 µM (A2058) was 39.1% and the viability at 4 µM (MCF7 [3]) was 44%.
With COc1cc2c(cc1OCC#Cc1ccccc1C#Cc1ccccc1)N=C[C@@H]1CCCN1C2=O the viability at 24 h, 4 µM [1] was 48.9%, the Activity [2] was 6.3% and the viability at 4 µM (NCI-H1355) was 70.9%. The viability at 4 µM (A-375) was 13.1%, the viability at 4 µM (A2058) was 46.1% and the viability at 4 µM (MCF7 [3]) was 48.9%.
Compound COc1cc2c(cc1OCC=CCOCCC#Cc1ccccc1C#Cc1ccccc1)N=C[C@@H]1CCCN1C2=O has a viability at 24 h, 4 µM [1] of 60.7%, an Activity [2] of 13.3% and a viability at 4 µM (NCI-H1355) of 71%. For the same compound, the viability at 4 µM (A-375) was 85.7%, the viability at 4 µM (A2058) was 84.5% and the viability at 4 µM (MCF7 [3]) was 83.8%.
In the case of COc1cc2c(cc1OC/C=C/COCC#Cc1ccccc1C#Cc1ccccc1)N=C[C@@H]1CCCN1C2=O, the viability at 24 h, 4 µM [1] is reported as 48.4%, the Activity [2] is reported as 13.9% and the viability at 4 µM (NCI-H1355) is reported as 67.4%. For the same compound, the viability at 4 µM (A-375) was 42.9%, the viability at 4 µM (A2058) was 43% and the viability at 4 µM (MCF7 [3]) was 70.4%.
